The source made the active and inactive calls. The rule behind the calls is not given here.
Experiments:
Rattus norvegicus [1] = assay: Minimum effective dose at which significant increase in uterine weight/body weight in rat was determined (in vivo); type: functional; settings: read-out: MED
Procedure, shortened: (§1)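 In 75-day OVX Sprague–Dawley rats dosed orally for 4 days, beginning 2 weeks post-ovariectomy with 5–6 rats per group, whole uteri were weighed the morning after fasting. MED is the lowest dose giving a significant (p≤0.05) rise in uterine weight/body weight, expressed as % increase over OVX controls ±SE.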

Rattus norvegicus [2] = assay: Dose required to reduce serum cholesterol by 50% relative to OVX controls was determined (in vivo); type: functional
Procedure, shortened: (§2)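 OVX Sprague–Dawley rats (75 days old), 5–6 per group, dosed once daily by oral gavage for 4 consecutive days, starting 14 days after ovariectomy. Vehicle was 20% β-hydroxycyclodextrin at 1 mL/kg, or 1.5% carboxymethylcellulose in some cases. Rats were fasted after the last dose and bled by cardiac puncture next morning.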

Estrogen receptor [3] = target: T1, Estrogen receptor (Homo sapiens, UniProt Q92731+P03372); settings: mcf7
Rattus norvegicus [4] = assay: Minimum effective dose at which significant increase in uterine eosinophil peroxidase (EPO) activity in rat was determined (in vivo); type: functional; settings: read-out: MED
Rattus norvegicus [5] = assay: Percent decrease in serum cholesterol relative to OVX control at 10 mg/kg in rats; type: functional; procedure, shortened: as §2
Rattus norvegicus [6] = assay: Percent protection of bone mineral density in the distal femur of OVX rat at a dose of 1 mg/kg/day; type: functional
Procedure, shortened: (§3)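 OVX Sprague–Dawley rats (6-month old, or 75-day old in one case) were dosed orally each day for 35 days, starting 4 days after ovariectomy. Digitized X-rays of the right distal femoral metaphysis gave BMD. % protection = (test − OVX)/(sham − OVX) × 100, reported ±SE.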

Rattus norvegicus [7] = assay: Minimum effective dose at which significant increase in uterine weight/body weight in rat was determined (in vivo); expressed as % increase relative to ovariectomized (OVX) controls; type: functional; procedure, shortened: as §1
Rattus norvegicus [8] = assay: Percent protection of bone mineral density in the distal femur of OVX rat at a dose of 0.01 mg/kg/day; type: functional; procedure, shortened: as §3
Rattus norvegicus [9] = assay: Percent decrease in serum cholesterol relative to OVX control at 1 mg/kg in rat; type: functional; procedure, shortened: as §2
Rattus norvegicus [10] = assay: Percent protection of bone mineral density in the distal femur of OVX rat at a dose of 10 mg/kg/day; type: functional; procedure, shortened: as §3
Rattus norvegicus [11] = assay: Percent decrease in serum cholesterol relative to OVX control at 0.1 mg/kg in rat was determined (in vivo); type: functional; procedure, shortened: as §2
Rattus norvegicus [12] = assay: Percent protection of bone mineral density in the distal femur of OVX rat at a dose of 0.1 mg/kg/day; type: functional; procedure, shortened: as §3
Rattus norvegicus [13] = assay: Percent decrease in serum cholesterol relative to OVX control at 10 mg/kg in rat was determined (in vivo); type: functional; procedure, shortened: as §2
Estrogen receptor [14] = target: T1, Estrogen receptor; assay: In vitro relative binding affinity by competition with [3H]17-beta-estradiol for estrogen receptor in MCF-7 cell lysate; Not active at the doses tested; type: cell-based
Procedure, shortened: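 Human MCF-7 cell lysate (0.5–1.0 mg/mL total protein) incubated 18 h at 4 °C with 0.5 nM [3H]17β-estradiol and serial dilutions of test compound. Unbound radioligand removed with dextran/charcoal and centrifugation; bound label in the supernatant counted by scintillation. RBA = IC50(17β-estradiol)/IC50(test compound) × 100.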

MCF7 = assay: Inhibition of MCF-7 cell proliferation stimulated by 10e-[…] M 17-beta-estradiol; Not active at the doses tested; type: functional, cell-based, Homo sapiens
Rattus norvegicus [15] = assay: Percent decrease in serum cholesterol relative to OVX control at 1.0 mg/kg in rats; type: functional; procedure, shortened: as §2
Rattus norvegicus [16] = assay: Percent decrease in serum cholesterol relative to OVX control at 0.1 mg/kg in rats; type: functional; procedure, shortened: as §2
Rattus norvegicus [17] = assay: Eosinophil peroxidase activity expressed as Vmax was determined in rat (in vivo) Eosinophil peroxidase activity expressed as Vmax was determined in rat (in vivo); type: functional; design: unit not given here
Rattus norvegicus [18] = assay: Percent protection of bone mineral density in the distal femur of 75-days old OVX rat at a dose of 0.1 mg/kg/day; type: functional; procedure, shortened: as §3
Rattus norvegicus [19] = assay: Percent protection of bone mineral density in the distal femur of 75-days old OVX rat at a dose of 10 mg/kg/day; type: functional; procedure, shortened: as §3
Rattus norvegicus [20] = assay: Percent protection of bone mineral density in the distal femur of 75-days old OVX rat at a dose of 0.01 mg/kg/day; type: functional; procedure, shortened: as §3
Rattus norvegicus [21] = assay: Eosinophil peroxidase activity expressed as Vmax was determined in rat (in vivo); type: functional

| Compound | minimal effective dose (Rattus norvegicus [1]) [mg/kg] | ED50 (Rattus norvegicus [2]) [mg/kg] | IC50 (Estrogen receptor [3]) [nM] | minimal effective dose (Rattus norvegicus [4]) [mg/kg] | Protection (Rattus norvegicus [6]) [%] | Increase (Rattus norvegicus [7]) [%] | Protection (Rattus norvegicus [8]) [%] | Decrease (Rattus norvegicus [9]) [%] | Decrease (Rattus norvegicus [11]) [%] | Protection (Rattus norvegicus [12]) [%] | Decrease (Rattus norvegicus [13]) [%] | other results |
| --- | --- | --- | --- | --- | --- | --- | --- | --- | --- | --- | --- | --- |
| O=C(c1ccc(OCCN2CCCCC2)cc1)c1c(-c2ccc(C(F)(F)F)cc2)sc2cc(O)ccc12 | 5 | 0.4 | 1000 | 5 |  |  |  |  |  |  |  | Decrease (Rattus norvegicus [5]): 71.5% |
| O=C(c1ccc(OCCN2CCCCC2)cc1)c1c(-c2ccc(O)cc2)sc2cc(O)ccc12 [RALOXIFENE] | 0.1 | 0.2 |  | > 10 | 57.7 | 23.5 | 9.6 | 66.7 | 44.9 | 50 | 74 | Protection (Rattus norvegicus [10]): 53.8% |
| O=C(O)c1ccc2c(C(=O)c3ccc(OCCN4CCCCC4)cc3)c(-c3ccc(O)cc3)sc2c1 | 1 | 9 |  | > 10 |  | 40.8 |  | 12.5 | -16.4 |  | 53.3 | relative binding affinity (RBA) (Estrogen receptor [14]): inactive; IC50 (MCF7): Not Active |
| O=C(c1ccc(OCCN2CCCCC2)cc1)c1c(-c2ccc(O)c3ccccc23)sc2cc(O)ccc12 | 0.1 | 1.2 | 2 | 0.1 | 82.5 | 59.6 | 35.9 |  |  | 42.3 | 59.9 | Decrease (Rattus norvegicus [15]): 54.7%; Decrease (Rattus norvegicus [16]): 31.6%; Eosinophil peroxidase activity (Vmax) (Rattus norvegicus [17]): 29.4 |
| Cl.O=C(c1ccc(OCCN2CCCCC2)cc1)c1c(-c2ccc(O)cc2)sc2ccccc12 | 0.1 | < 0.1 | 35 | > 10 | 41.8 | 39.2 |  | 69.9 | 70.7 |  | 67.4 | Protection (Rattus norvegicus [18]): -4%; Protection (Rattus norvegicus [19]): 26.7%; Protection (Rattus norvegicus [20]): -1.3% |
| O=C(c1ccc(OCCN2CCCCC2)cc1)c1c(-c2ccc(O)c(F)c2)sc2cc(O)ccc12 | 0.1 | 0.4 | 0.3 | > 10 | 68 | 34.3 | 34.5 | 59.2 | 45.9 | 34.1 | 55.3 | Protection (Rattus norvegicus [10]): 69.8% |
| Cc1ccc2c(C(=O)c3ccc(OCCN4CCCCC4)cc3)c(-c3ccc(O)cc3)sc2c1.Cl | 1 | > 10 | 300 | > 10 |  | 23.9 |  | 33.9 | 16.9 |  | 21.6 | relative binding affinity (RBA) (Estrogen receptor [14]): inactive |
| CCc1ccc(-c2sc3cc(O)ccc3c2C(=O)c2ccc(OCCN3CCCCC3)cc2)cc1 | 10 | 4.3 | 5 | 1 |  | 29.7 |  | 37.2 | 3.3 |  | 57.4 | Increase (Rattus norvegicus [21]): 39.9 Vmax |
| CC(C)c1ccc(-c2sc3cc(O)ccc3c2C(=O)c2ccc(OCCN3CCCCC3)cc2)cc1 | 0.1 | 3.6 | 30 | 1 |  | 24.9 |  | 47.1 | -24.1 |  | 48.5 | Increase (Rattus norvegicus [21]): 33.3 Vmax |
| O=C(c1ccc(OCCN2CCCCC2)cc1)c1c(Cc2ccc(O)cc2)sc2cc(O)ccc12 | 5 | 4 | 5 | > 10 |  | 36.9 |  |  |  |  |  | Decrease (Rattus norvegicus [15]): 41.7%; Decrease (Rattus norvegicus [16]): -17.6%; Decrease (Rattus norvegicus [5]): 54% |
